In assay [1] the target is GABA-A receptor; anion channel. The assay can be described thus: Displacing potential to [3H]diazepam binding to benzodiazepine receptor in Wistar rat cerebral cortex. Format: tissue-based.
Assay [2] is filed under the species Mus musculus. The assay can be described thus: Agonist activity was evaluated by inhibition of the PTZ-induced convulsions at a PTZ dose of 125 mg/ kg. As to conditions: PTZ 125 mg/kg. Type of assay: functional. The procedure, abridged: (§1)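 Male mice, groups of 8–16; test compound given iv, then immediately PTZ 125 mg/kg sc (convulsive dose). Endpoint: prevention of tonic convulsions and death over 2 h; dose protecting 50% computed by probit method with 95% confidence limits; partial activity given as percentage of animals affected at a stated dose.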

Assay [3] has as its system Mus musculus. The assay is described as follows: Inverse agonist activity was evaluated by potentiation of the pentylenetetrazole (PTZ) (75 mg/kg) induced convulsions; inactive to 10. Format: functional, organism-based. The procedure, abridged:
(§2)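 Male mice, groups of 8–16, given test compound iv and immediately challenged with subconvulsive PTZ (75 or 90 mg/kg sc). Tonic convulsions and death recorded over 2 h; dose producing effect in 50% derived by probit method with 95% confidence limits, or percentage of animals affected at a single dose.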

The subject of assay [4] is Mus musculus. The assay can be described thus: Inhibition to produce tonic convulsions and death in mice after administration of 10 mg/kg intravenously. Format: functional. The conditions noted are these: route intravenous. The gist of the method: (§3)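 Proconvulsant (inverse agonist) assay in groups of 8–16 male mice. Each mouse received the compound iv and was immediately challenged with a sub-convulsive dose of pentylenetetrazole sc, either 75 or 90 mg/kg. Animals were watched for 2 h for tonic convulsions and death. The value is the percentage of animals affected at the stated dose.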

The test system of assay [5] is Mus musculus. The assay can be described thus: Inverse agonist activity was evaluated by potentiation of the pentylenetetrazole (PTZ) (90 mg/kg) induced convulsions; inactive to 10. Format: functional, organism-based. The procedure, abridged:
as §2

The species entered for assay [6] is Mus musculus. The assay is described as follows: Agonist activity was evaluated by inhibition of the PTZ-induced convulsions at a PTZ dose of 125 mg/ kg; inactive to 10. Type of assay: functional, organism-based. More on the design: dose 125 mg/ kg. The gist of the method:
as §1

Assay [7] deals with Mus musculus. The assay can be described thus: Inverse agonist activity was evaluated by potentiation of the pentylenetetrazole (PTZ) (90 mg/kg) induced convulsions. Type of assay: functional. The procedure, abridged:
as §2

Assay [8] deals with Mus musculus. The assay is described as follows: Inverse agonist activity was evaluated by potentiation of the pentylenetetrazole (PTZ) (75 mg/kg) induced convulsions. Type of assay: functional. The gist of the method:
as §2

The test system of assay [9] is Mus musculus. The assay is described as follows: Inhibition of tonic convulsions and death in mice after administration of 2.5 mg/kg of compound intravenously. Type of assay: functional. The conditions noted are these: route intravenous. The gist of the method:
as §3

Active and inactive are the calls of the source. The calls are words filed in the database; no cut-off is given here.

Turning to `Cc1ccc2c(c1)ncc1c(=O)n(-c3ccc(C)s3)[nH]c12`, the Ki (commonly a dissociation constant, usually derived from enzyme kinetics or from competition with a known ligand) in assay [1] amounted to 320 pM. Also, it took a dose of 0.16 mg/kg to reach the 50% effect level in [2] (ED50).
The matching figures for `CCc1csc(-n2[nH]c3c(cnc4cc(C)ccc43)c2=O)c1`: 600 pM and 5.15 mg/kg.
Turning to `CCc1cc(-n2[nH]c3c(cnc4cc(C)ccc43)c2=O)cs1`, the Ki in assay [1] stood at 410 pM. For the same molecule, in assay [3], the ED50 (in general, the midpoint of the dose-response relation) was “inactive”. Besides, testing at 10 mg/kg in assay [4] gave an inhibition in vivo of 50%.
As for `CCCc1cc(-n2[nH]c3c(cnc4cc(C)ccc43)c2=O)cs1`, in assay [1], the Ki amounted to 1040 pM. The ED50 entry in assay [5] and in [6] was “inactive” each time.
Turning to `CCc1ccc(-n2[nH]c3c(cnc4cc(C)ccc43)c2=O)s1`, the affinity in [1] corresponds to a Ki of 1020 pM. In addition, the ED50 in assay [2] was 0.32 mg/kg.
Consider `Cc1csc(-n2[nH]c3c(cnc4cc(C)ccc43)c2=O)c1`, for which the ED50 in assay [7] came to 5.15 mg/kg. In [1], this molecule returned an inhibition constant Ki of 480 pM. Further, the ED50 entry in assay [3] was “inactive”.
In turn, `CN1C(=O)CN=C(c2ccccc2)c2cc(Cl)ccc21` [DIAZEPAM] yielded an ED50 in assay [2] of 0.15 mg/kg.
For the molecule `CCOC(=O)c1cc2c(cn1)[nH]c1ccccc12`, the ED50 in assay [7] was determined as 0.46 mg/kg; in assay [8], 1 mg/kg.
In [1], `CCCc1csc(-n2[nH]c3c(cnc4cc(C)ccc43)c2=O)c1` showed a Ki of 1010 pM. Also, in assay [2], the 50% effect level (ED50) was put at a dose of 3.54 mg/kg.
For `Cc1ccc2c(c1)ncc1c(=O)n(-c3csc(C)c3)[nH]c12`, the ED50 in assay [7] came out at 0.13 mg/kg; in [8], 0.47 mg/kg. In addition, the Ki in [1] stood at 320 pM.
On the same counts, the results for `Cc1ccc2c(c1)ncc1c(=O)n(-c3ccsc3)[nH]c12` are 0.14 mg/kg, 0.43 mg/kg and 730 pM.
In assay [1], `CCCCc1ccc(-n2[nH]c3c(cnc4cc(C)ccc43)c2=O)s1` showed a Ki of 1480 pM. In [2], this molecule had a median effective dose (ED50) of 0.22 mg/kg.
As for `O=C1C2C=Nc3ccccc3C2=NN1c1ccc(Cl)cc1` (centres undefined) [CGS-9896], the ED50 in assay [2] came out at 0.07 mg/kg.
In the case of `Cc1ccc2c(c1)ncc1c(=O)n(-c3cccs3)[nH]c12`, in assay [7], the ED50 amounted to 0.57 mg/kg. Further, the affinity in assay [1] corresponds to a Ki of 410 pM. Also, testing at 2.5 mg/kg in assay [9] gave an inhibition in vivo of 62.5%.
`O=C1C2C=Nc3ccccc3C2=NN1c1ccccc1` (centres undefined) [CGS-8216]: in [7], the ED50 was determined as 0.2 mg/kg. Moreover, the ED50 entry in assay [3] was “inactive”.

For the origin of these results see ChEMBL document CHEMBL1124689, “Thienylpyrazoloquinolines with high affinity to benzodiazepine receptors: continuous shift from inverse agonist to agonist properties depending on the size of the alkyl substituent” (J Med Chem, 1989).
